The results in this text go back to ChEMBL document CHEMBL1124963, “Antifolate and antibacterial activities of 5-substituted 2,4-diaminoquinazolines” (J Med Chem, 1990).

In one series the test system is Staphylococcus aureus. As to the kind of experiment: Antibacterial activity (10 e-6 log (1/MIC) towards Staphylococcus aureus. In kind it is functional. The essentials: (§1)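 Two-fold serial dilution: each compound prepared as a series of solutions differing by a factor of two, each added to a fixed amount of previously prepared test culture, incubated at 37 °C overnight.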

The test system of another series is Escherichia coli. As to the kind of experiment: Antibacterial activity (10 e-6 log (1/MIC) towards Escherichia coli. In kind it is functional. The essentials: as §1
Series [1] in a line: Partition coefficient (logP). In kind it is physicochemical. To be noted: octanol/water.
A short description of series [2]: Acute toxicity determined in mice by an LD50 test when administered perorally. In kind it is organism-based. To be noted: mouse, in vivo, po.
A short description of series [3]: Dissociation constant was determined using UV method. In kind it is physicochemical. The essentials:
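UV spectrophotometric method. Aqueous stock of compound in distilled water, diluted into 0.01 M NaOH (pH ~12) and 0.001 M HCl (pH ~3) to pick an analytical wavelength from the difference spectrum. Five to seven KH2PO4/borax buffers bracketing the estimated pKa, pH measured at 25 °C. Absorbance read in a 1.0-cm cell at 25.0 °C against buffer. Separate values averaged with SD to give the concentration pKa.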

Series [4] can be described thus: Acute toxicity determined in mice by an LD50 test when administered intraperitoneally. The series is classed as organism-based. As to conditions: mouse, in vivo, ip.
A short description of series [5]: Acute toxicity determined in mice by an LD50 test when administered peritoneally. In kind it is organism-based. To be noted: mouse, in vivo, ip.

A value given as a limit tells only on which side of the number the result lay.

Consider `Nc1nc(N)c2c(Sc3ccccc3)cccc2n1`, for which the Log 1/MIC in the series on Staphylococcus aureus and in the series on Escherichia coli was < -0.6 throughout.

A word on the logP: it is the decadic logarithm of the partition coefficient of the neutral form, usually between octanol and water. For orientation: LD50 means the dose at which mortality reaches 50%. A higher LD50 goes with a less toxic substance. With `Nc1nc(N)c2c(I)cccc2n1`, the “Log 1/MIC” value turned out to be 0.4 with Staphylococcus aureus and 1.7 with Escherichia coli. In addition, the logP in series [1] amounted to 2.12. Further, in series [2], the LD50 was ~500 mg/kg.

On to `Nc1nc(N)c2c(N3CCOCC3)cccc2n1`, for which the “Log 1/MIC” value in the series on Staphylococcus aureus and in the series with Escherichia coli was -0.6 in each case. In series [1], this molecule returned a logP of 1.11.

Consider `CS(=O)(=O)c1cccc2nc(N)nc(N)c12`, for which the “Log 1/MIC” value in the series with Staphylococcus aureus and in the series on Escherichia coli was <-0.6 throughout. In series [1], this molecule returned a logP of 0.63.

In the case of `CCCNC(=O)c1cccc2nc(N)nc(N)c12`, the “Log 1/MIC” value with Staphylococcus aureus and in the series with Escherichia coli was <-0.6 each time. Besides, the logP in series [1] amounted to 0.83.

For the molecule `CCCOc1cccc2nc(N)nc(N)c12`, the “Log 1/MIC” value worked out at 0.2 in the series with Staphylococcus aureus and 1.1 in the series on Escherichia coli. For the same molecule, the logP in series [1] was found to be 2.26.

With `Nc1nc(N)c2c(O)cccc2n1`, the “Log 1/MIC” value is recorded as -0.7 in the series with Staphylococcus aureus and <-0.7 in the series on Escherichia coli.

For orientation: pKa means the negative logarithm of the acid dissociation constant. Read a high pKa as a weaker acid or stronger base. Take `Nc1nc(N)c2c([N+](=O)[O-])cccc2n1`: the “Log 1/MIC” value in the series with Staphylococcus aureus is listed as 0; with Escherichia coli, <0.5. In series [1], the logP came to 1.19. In addition, the pKa in series [3] came to 6.24.

As for `CSc1cccc2nc(N)nc(N)c12`, the “Log 1/MIC” value worked out at 0 with Staphylococcus aureus and 2.2 in the series with Escherichia coli. The logP in series [1] worked out at 1.81.

For the molecule `Nc1nc(N)c2c(S(=O)(=O)c3ccccc3)cccc2n1`, the “Log 1/MIC” value with Staphylococcus aureus and in the series on Escherichia coli was <-0.5 each time. In series [1], this molecule gave a logP of 2.14.

Take `CCCCCCOc1cccc2nc(N)nc(N)c12`: the “Log 1/MIC” value in the series on Staphylococcus aureus turned out to be 1.1; in the series on Escherichia coli, 0.

On to `COC(=O)c1cccc2nc(N)nc(N)c12`, for which the entries for the “Log 1/MIC” value in the series with Staphylococcus aureus and in the series with Escherichia coli were -0.6 and -0.1, respectively. The molecule also came in with a median lethal dose (LD50) in series [4] of 68 mg/kg.

With `Nc1nc(N)c2c(N)cccc2n1`, the “Log 1/MIC” value in the series with Staphylococcus aureus was <0.2; in the series with Escherichia coli, 0.3. The same molecule came in with a logP in series [1] of 0.3.

Consider `CCc1cccc2nc(N)nc(N)c12`, for which the “Log 1/MIC” value in the series with Staphylococcus aureus is given as 0.6; with Escherichia coli, 2.6. Besides, the logP in series [1] stood at 1.69.

As to `Nc1nc(N)c2c(Cl)cccc2n1`, the “Log 1/MIC” value in the series on Staphylococcus aureus worked out at 1.2; with Escherichia coli, 2.1. Moreover, the LD50 in series [4] worked out at 100 mg/kg. This molecule also showed a logP in series [1] of 1.72. Moreover, the pKa in series [3] came to 7.22.

As to `Nc1nc(N)c2ccccc2n1`, the “Log 1/MIC” value in the series on Staphylococcus aureus was 1.3; in the series with Escherichia coli it was 0.7. The molecule also showed a logP in series [1] of 1.01. The molecule further yielded a pKa in series [3] of 8.08.

The molecule `CCCSc1cccc2nc(N)nc(N)c12` registered a logP in series [1] of 2.85.

For the molecule `CN(C)c1cccc2nc(N)nc(N)c12`, the “Log 1/MIC” value is on record as -0.5 in the series on Staphylococcus aureus and -0.4 in the series on Escherichia coli. The same molecule displayed a lipophilicity (logP) in series [1] of 1.65.

As for `NC(=O)c1cccc2nc(N)nc(N)c12`, the “Log 1/MIC” value with Staphylococcus aureus is <-0.7; in the series with Escherichia coli, -0.6. For the same molecule, in series [1], the logP was -0.33. In addition, the pKa in series [3] turned out to be 7.22.

Regarding `CCCCOc1cccc2nc(N)nc(N)c12`, the “Log 1/MIC” value with Staphylococcus aureus is listed as 0.4; in the series with Escherichia coli, 0.6. For the same molecule, the logP in series [1] was found to be 2.81.

On to `Nc1nc(N)c2c(CCc3ccccc3)cccc2n1`, for which the “Log 1/MIC” value in the series on Staphylococcus aureus and in the series with Escherichia coli was 1.3 each time.

Turning to `Nc1nc(N)c2c(F)cccc2n1`, the “Log 1/MIC” value in the series on Staphylococcus aureus amounted to 1.4; in the series on Escherichia coli it was 1.7. Further, the LD50 came out at 100 mg/kg in series [4] and 489 mg/kg in series [2]. In series [1], this molecule showed a logP of 1.19. This molecule also yielded a pKa in series [3] of 7.44.

`Nc1nc(N)c2c(OCc3ccccc3)cccc2n1`: the “Log 1/MIC” value with Staphylococcus aureus is on record as 1; in the series with Escherichia coli, 0.8. The log partition coefficient (logP) in series [1] is 2.82.

Consider `Nc1nc(N)c2c(Oc3ccccc3)cccc2n1`, for which the entries for the “Log 1/MIC” value in the series with Staphylococcus aureus and in the series with Escherichia coli were 0 and 0.2, respectively. The same molecule showed a logP in series [1] of 2.78.

With `CCOc1cccc2nc(N)nc(N)c12`, the “Log 1/MIC” value in the series on Staphylococcus aureus stood at 0.2; in the series with Escherichia coli, 1.7. Moreover, the LD50 in series [4] was ~100 mg/kg. In series [1], this molecule gave a log partition coefficient (logP) of 1.69.

Regarding `COc1cccc2nc(N)nc(N)c12`, the “Log 1/MIC” value was found to be 1 in the series with Staphylococcus aureus and 2.1 in the series with Escherichia coli. For the same molecule, the results for the LD50 in series [4] and in series [2] were 137 mg/kg and ~500 mg/kg, respectively. Further, in series [1], the logP worked out at 1.18. In series [3], this molecule came in with a pKa of 8.32.

Regarding `CCSc1cccc2nc(N)nc(N)c12`, the entries for the “Log 1/MIC” value in the series with Staphylococcus aureus and in the series on Escherichia coli were -0.1 and 2, respectively. In series [1], this molecule returned a logP of 2.27. In series [3], this molecule registered a pKa of 7.87.

As to `CC(C)Oc1cccc2nc(N)nc(N)c12`, the “Log 1/MIC” value in the series with Staphylococcus aureus is reported as -0.1; with Escherichia coli, 0.8. Further, the logP in series [1] amounted to 2.05.

With `Nc1nc(N)c2c(Br)cccc2n1`, the results for the “Log 1/MIC” value with Staphylococcus aureus and in the series on Escherichia coli were 1.5 and 2.2, respectively. This molecule also gave a logP in series [1] of 1.91. The molecule also came in with an LD50 in series [2] of 271 mg/kg.

The molecule `Nc1nc(N)c2c(N3CCCCC3)cccc2n1` displayed a logP in series [1] of 2.66.

As for `Cc1cccc2nc(N)nc(N)c12`, the figures for the “Log 1/MIC” value with Staphylococcus aureus and in the series on Escherichia coli were 0.5 and 1.7, respectively. In series [4], the LD50 is ~100 mg/kg. The molecule also returned a lipophilicity (logP) in series [1] of 1.26. For the same molecule, the pKa in series [3] is 8.19.

For `Nc1ncnc2ccccc12` [4-AMINOQUINAZOLINE], the LD50 is 205 mg/kg in series [4] and 584 mg/kg in series [5].
